Tests used:
[1] = tested on: Radical scavenging activity; assay: Antioxidant activity assessed as [drug]/[DPPH]causing 50% DPPH radical scavenging activity after 5 mins; type: functional
In short: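 DPPH reacted with scavenger at 25 °C in 1.5 mL EtOH plus 0.5 mL 0.2 M acetate buffer (pH 5.5). DPPH started at 50–100 µM and test scavengers at 0.5–25 µM. Percent DPPH scavenging was read after 5 min and plotted against the [scavenger]/[DPPH] ratio. ECR50 is the ratio giving 50% scavenging.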

[2] = Antiradical activity against 2,2'-azobis-amidinopropane-induced linoleic acid peroxidation assessed as ratio of total oxyradical scavenging capacity to Trolox C; type: physicochemical
In short: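 Linoleic acid (0.63 mM) was autoxidized by 1 mM ABAP in 0.05 M phosphate buffer (pH 7.4) with 0.02% Lubrol, in air at 37 °C. Conjugated-diene formation was followed at 234 nm. Inhibitor was added once autoxidation ran at constant rate. Efficiency is expressed relative to Trolox C, with stoichiometric factors taken from lag-time ratios and Trolox n set at 2.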

SMILES | Activity [1] | Ratio [2]
Oc1cccc(O)c1 [RESORCINOL] | 0.29 | 1.7
CC1(C)CC(O)CC(C)(C)N1[O] [TEMPOL] | 64 | 0.4
